In ChEMBL document CHEMBL1821564, “3-Acetyl-2,5-diaryl-2,3-dihydro-1,3,4-oxadiazoles: a new scaffold for the selective inhibition of monoamine oxidase B” (J Med Chem, 2011):

Key:
[1] = biological target: T1, Amine oxidase [flavin-containing] A (Homo sapiens, UniProt P21397); test: Inhibition of human recombinant MAO-A activity expressed in BTI-TN-5B1-4 insect cells at 100 uM using p-tyramine substrate by Amplex Red MAO assay; settings: bti-tn-5b1-4, 100 µM
T1 sequence (P21397 whole entry): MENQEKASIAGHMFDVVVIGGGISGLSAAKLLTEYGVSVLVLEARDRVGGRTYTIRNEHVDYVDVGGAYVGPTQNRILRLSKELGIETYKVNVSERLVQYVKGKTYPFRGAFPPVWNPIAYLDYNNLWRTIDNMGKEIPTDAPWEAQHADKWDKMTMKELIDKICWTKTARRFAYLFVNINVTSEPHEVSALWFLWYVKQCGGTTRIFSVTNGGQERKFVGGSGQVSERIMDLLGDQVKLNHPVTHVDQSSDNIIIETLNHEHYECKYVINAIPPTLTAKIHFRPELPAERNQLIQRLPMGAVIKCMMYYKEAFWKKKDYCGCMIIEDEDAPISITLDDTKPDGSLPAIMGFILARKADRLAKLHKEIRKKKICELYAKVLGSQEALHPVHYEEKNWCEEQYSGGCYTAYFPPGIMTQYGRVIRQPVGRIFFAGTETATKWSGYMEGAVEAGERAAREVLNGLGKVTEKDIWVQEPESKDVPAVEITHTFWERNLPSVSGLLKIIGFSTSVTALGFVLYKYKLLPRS
Method in brief: (§1)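 Microsomal hMAO-A or hMAO-B from baculovirus-infected BTI-TN-5B1-4 insect cells, with p-tyramine substrate. H2O2 production was read with the Amplex Red reagent. Highest concentration tested was 100 μM, limited by precipitation. Compounds were checked for no direct reaction with Amplex Red. IC50 is the mean ± SEM of five experiments.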

[2] = biological target: T2, Amine oxidase [flavin-containing] B (Homo sapiens, UniProt P27338); test: Inhibition of human recombinant MAO-B expressed in BTI-TN-5B1-4 insect cells using p-tyramine substrate by Amplex Red MAO assay; method in brief: as §1
T2 sequence (P27338 whole entry): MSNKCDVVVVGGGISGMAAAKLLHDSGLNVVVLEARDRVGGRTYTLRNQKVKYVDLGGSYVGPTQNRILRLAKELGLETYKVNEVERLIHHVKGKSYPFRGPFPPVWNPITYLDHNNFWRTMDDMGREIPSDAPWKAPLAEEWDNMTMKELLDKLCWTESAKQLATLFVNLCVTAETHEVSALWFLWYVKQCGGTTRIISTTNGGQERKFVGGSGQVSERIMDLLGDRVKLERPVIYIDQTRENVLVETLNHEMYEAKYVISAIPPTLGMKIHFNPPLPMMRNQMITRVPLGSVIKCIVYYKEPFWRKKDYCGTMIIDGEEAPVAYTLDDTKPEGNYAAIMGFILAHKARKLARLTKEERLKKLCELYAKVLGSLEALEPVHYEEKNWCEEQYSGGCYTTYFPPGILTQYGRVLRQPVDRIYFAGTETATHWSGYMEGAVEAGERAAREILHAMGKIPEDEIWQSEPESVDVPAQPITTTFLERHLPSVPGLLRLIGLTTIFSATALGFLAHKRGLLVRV

[3] = biological target: T2, Amine oxidase [flavin-containing] B; test: Inhibition of human recombinant MAO-B expressed in BTI-TN-5B1-4 insect cells at 100 uM using p-tyramine substrate by Amplex Red MAO assay; settings: bti-tn-5b1-4, 100 µM; method in brief: as §1
Homo sapiens = organism: Homo sapiens; test: Selectivity index, ratio of IC50 for human recombinant MAO-A to IC50 for human recombinant MAO-B

With CC(=O)N1N=C(c2ccc(Cl)cc2)OC1c1ccc(Cl)cc1 (stereo in doubt; 4p) [listing 1 of 2 here] the “inhibition (INH)” value [1] was “Not Active” and the IC50 [2] was 0.115 µM.
In the case of COc1ccc(C2OC(c3ccc(C)cc3)=NN2C(C)=O)cc1OC (stereo not given), the “inhibition (INH)” value [1] is reported as “Not Active” and the “inhibition (INH)” value [3] is reported as “Not Active”.
In the case of COc1ccc(C2OC(c3ccccc3)=NN2C(C)=O)cc1 (stereo not given), the “inhibition (INH)” value [1] is reported as “Not Active”, the IC50 [2] is reported as 5.16 µM and the Ratio IC50 (Homo sapiens) is reported as over 19.
For CC(=O)N1N=C(c2ccccc2)OC1c1ccc(F)cc1 (stereo not given), the “inhibition (INH)” value [1] was “Not Active”, the IC50 [2] was 9.53 µM and the Ratio IC50 (Homo sapiens) was over 10.
CC(=O)N1N=C(c2ccc(Cl)cc2)O[C@@H]1c1ccc(Cl)cc1 was tested, and the “inhibition (INH)” value [1] was “Not Active”, the IC50 [2] was 0.101 µM and the Ratio IC50 (Homo sapiens) was over 994.
With CC(=O)N1N=C(c2ccc([N+](=O)[O-])cc2)OC1c1ccc(Cl)cc1 (stereo not given) the “inhibition (INH)” value [1] was “Not Active”, the IC50 [2] was 0.122 µM and the Ratio IC50 (Homo sapiens) was over 822.
CC(=O)N1N=C(c2ccccc2)OC1c1ccc(C)cc1 (stereo in doubt; 4y) [listing 1 of 2 here] gave a Ratio IC50 (Homo sapiens) of over 5.2.
CC(=O)N1N=C(c2ccc(Br)cc2)OC1c1ccc(Cl)cc1 (stereo in doubt; 4s) [listing 1 of 2 here] was tested, and the Ratio IC50 (Homo sapiens) was over 453.
With CC(=O)N1N=C(c2ccc(Br)cc2)OC1c1ccc(Cl)cc1 (stereo in doubt; 4s) [listing 2 of 2 here] the “inhibition (INH)” value [1] was “Not Active” and the IC50 [2] was 0.221 µM.
CC(=O)N1N=C(c2ccc(Cl)cc2)OC1c1ccc(Cl)cc1 (stereo in doubt; 4p) [listing 2 of 2 here] showed a Ratio IC50 (Homo sapiens) of over 867.
Work on CC(=O)N1N=C(c2ccc(Br)cc2)OC1c1ccc(Cl)cc1 (racemic) [listing 1 of 2 here] yielded an IC50 ([2]; bti-tn-5b1-4) of 0.221 µM.
For CC(=O)N1N=C(c2ccccc2)OC1c1ccc(Cl)cc1 (stereo not given), the “inhibition (INH)” value [1] was “Not Active” and the “inhibition (INH)” value [3] was “Not Active”.
In the case of CC(=O)N1N=C(c2ccc(C)cc2)OC1c1ccccc1 (stereo not given), the “inhibition (INH)” value [1] is reported as “Not Active” and the “inhibition (INH)” value [3] is reported as “Not Active”.
In the case of CC(=O)N1N=C(c2ccccc2)O[C@@H]1c1ccc(C)cc1, the “inhibition (INH)” value [1] is reported as “Not Active”, the IC50 [2] is reported as 8.46 µM and the Ratio IC50 (Homo sapiens) is reported as over 12.
With CC(=O)N1N=C(c2ccccc2)OC1c1ccc(C)cc1 (stereo in doubt; 4y) [listing 2 of 2 here] the “inhibition (INH)” value [1] was “Not Active” and the IC50 [2] was 19.4 µM.
CC(=O)N1N=C(c2ccccc2)OC1c1ccc(C)cc1 (racemic) [listing 1 of 2 here] was tested, and the Ratio IC50 (Homo sapiens) was over 5.2.
With COc1ccc(C2OC(c3ccc(C)cc3)=NN2C(C)=O)cc1 (stereo not given) the “inhibition (INH)” value [1] was “Not Active”, the IC50 [2] was 74.7 µM and the Ratio IC50 (Homo sapiens) was over 1.34.
In the case of COc1ccc(C2=NN(C(C)=O)C(c3ccc(Cl)cc3)O2)cc1 (stereo not given), the “inhibition (INH)” value [1] is reported as “Not Active” and the “inhibition (INH)” value [3] is reported as “Not Active”.
CC(=O)N1N=C(c2ccccc2)O[C@H]1c1ccc(C)cc1 was tested, and the “inhibition (INH)” value [1] was “Not Active” and the “inhibition (INH)” value [3] was “Not Active”.
In the case of CC(=O)N1N=C(c2ccncc2)OC1c1ccccc1 (stereo not given), the “inhibition (INH)” value [1] is reported as “Not Active” and the “inhibition (INH)” value [3] is reported as “Not Active”.
CC(=O)N1N=C(c2ccccc2)OC1c1ccccc1 (stereo not given) was tested, and the “inhibition (INH)” value [1] was “Not Active” and the “inhibition (INH)” value [3] was “Not Active”.
With CC(=O)N1N=C(c2ccc(Br)cc2)O[C@@H]1c1ccc(Cl)cc1 the “inhibition (INH)” value [1] was “Not Active”, the IC50 [2] was 0.0825 µM and the Ratio IC50 (Homo sapiens) was over 1210.
In the case of CC(=O)N1N=C(c2ccc(C)cc2)OC1c1ccc(N(C)C)cc1 (stereo not given), the “inhibition (INH)” value [1] is reported as “Not Active” and the “inhibition (INH)” value [3] is reported as “Not Active”.
CC(=O)N1N=C(c2ccncc2)OC1c1ccc(Cl)cc1 (stereo not given) was tested, and the “inhibition (INH)” value [1] was “Not Active” and the “inhibition (INH)” value [3] was “Not Active”.
In the case of COc1ccc(C2OC(c3ccncc3)=NN2C(C)=O)cc1 (stereo not given), the “inhibition (INH)” value [1] is reported as “Not Active” and the “inhibition (INH)” value [3] is reported as “Not Active”.
CC(=O)N1N=C(c2ccc(Cl)cc2)O[C@H]1c1ccc(Cl)cc1 was tested, and the “inhibition (INH)” value [1] was “Not Active” and the “inhibition (INH)” value [3] was “Not Active”.
CC(=O)N1N=C(c2ccc(C)cc2)OC1c1ccc(Cl)cc1Cl (stereo not given) was tested, and the “inhibition (INH)” value [1] was “Not Active” and the “inhibition (INH)” value [3] was “Not Active”.
For CC(=O)N1N=C(c2ccncc2)OC1c1ccc(C)cc1 (stereo not given), the “inhibition (INH)” value [1] was “Not Active” and the “inhibition (INH)” value [3] was “Not Active”.
For CC(=O)N1N=C(c2ccccc2)OC1c1ccc(N(C)C)cc1 (stereo not given), the “inhibition (INH)” value [1] was “Not Active” and the “inhibition (INH)” value [3] was “Not Active”.
In the case of CC(=O)N1N=C(c2ccc(Cl)cc2)OC1c1ccc(Cl)cc1 (racemic) [listing 1 of 2 here], the IC50 ([2]; bti-tn-5b1-4) is reported as 0.115 µM.
For CC(=O)N1N=C(c2ccncc2)OC1c1ccc(Cl)cc1Cl (stereo not given), the “inhibition (INH)” value [1] was “Not Active” and the “inhibition (INH)” value [3] was “Not Active”.
For CC(=O)N1N=C(c2ccc(C)cc2)OC1c1ccc(C)cc1 (stereo not given), the “inhibition (INH)” value [1] was “Not Active”, the IC50 [2] was 66.6 µM and the Ratio IC50 (Homo sapiens) was over 1.5.
With CC(=O)N1N=C(c2ccc(Br)cc2)O[C@H]1c1ccc(Cl)cc1 the “inhibition (INH)” value [1] was “Not Active” and the “inhibition (INH)” value [3] was “Not Active”.
CC(=O)N1N=C(c2ccccc2)OC1c1ccc(C)cc1 (racemic) [listing 2 of 2 here] was tested, and the IC50 ([2]; bti-tn-5b1-4) was 19.4 µM.
With CC(=O)N1N=C(c2ccc(C)cc2)OC1c1ccc(Cl)cc1 (stereo not given) the “inhibition (INH)” value [1] was “Not Active” and the “inhibition (INH)” value [3] was “Not Active”.
CC(=O)N1N=C(c2ccccc2)OC1c1ccc([N+](=O)[O-])cc1 (stereo not given) was tested, and the “inhibition (INH)” value [1] was “Not Active” and the “inhibition (INH)” value [3] was “Not Active”.
CC(=O)N1N=C(c2ccc(Cl)cc2)OC1c1ccc(Cl)cc1 (racemic) [listing 2 of 2 here] was tested, and the Ratio IC50 (Homo sapiens) was over 867.
COc1ccc(C2OC(c3ccncc3)=NN2C(C)=O)cc1OC (stereo not given) was tested, and the “inhibition (INH)” value [1] was “Not Active” and the “inhibition (INH)” value [3] was “Not Active”.
In the case of CC(=O)N1N=C(c2ccc(Br)cc2)OC1c1ccc(Cl)cc1 (racemic) [listing 2 of 2 here], the Ratio IC50 (Homo sapiens) is reported as over 453.
CC(=O)N1N=C(c2ccncc2)OC1c1ccc(N(C)C)cc1 (stereo not given) was tested, and the “inhibition (INH)” value [1] was “Not Active”, the IC50 [2] was 46.8 µM and the Ratio IC50 (Homo sapiens) was over 2.14.
